Test results reported in ChEMBL document CHEMBL1150597, “Syntheses of two cytotoxic sinapyl alcohol derivatives and isolation of four new related compounds from Ligularia nelumbifolia” (J Nat Prod, 2002).
pIC50: −log10 of the molar value.

Key:
Assay type in all cases: functional, cell-based
[1] = test system: KB; test: Cytotoxicity against human KB cells after 72 hrs
Method in brief: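 KB cells from the American Type Culture Collection; growth monitored after 72 h incubation with compound. IC50 taken as the drug concentration giving 50% growth inhibition.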

[2] = test system: A549; test: Cytotoxicity against human A549 cells by SRB assay
[3] = test system: HL-60; test: Cytotoxicity against human HL60 cells by SRB assay

Row | SMILES | pIC50 [1] | pIC50 [2] | pIC50 [3]
1 | COc1cc(/C=C/CO)cc(OC)c1OCc1ccccc1 | 3.07 | – | –
2 | COc1cc(/C=C/C=O)cc(OC)c1OCc1ccccc1 | 3.19 | – | –
3 | COc1cc(/C=C/CO)cc(OC)c1OCC=C(C)C | 5.11 | – | –
4 | COc1cc(/C=C/C=O)cc(OC)c1OC/C=C(\C)CCC=C(C)C [NELUMAL A] | 5.59 | 4.66 | 4.92
5 | COc1cc(/C=C/CO)cc(OC)c1OC/C=C(\C)CCC=C(C)C [NELUMOL A] | 5.52 | 4.47 | 5.17
